# Assay results as given in ChEMBL document CHEMBL3734675, “Synthesis, antimycobacterial and antibacterial activity of fluoroquinolone derivatives containing an 3-alkoxyimino-4-(cyclopropylanimo)methylpyrrolidine moiety” (2015).
# Tests used:
# Type in all cases: functional
# [1] = tested on: Mycobacterium tuberculosis; assay: Antimycobacterial activity against Mycobacterium tuberculosis H37Rv ATCC 27294 incubated for 7 days by microplate Alamar Blue assay; settings: H37Rv ATCC 27294, 168 h
# How it was run: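 Fluorescence read-out. MIC is the lowest concentration that reduces fluorescence by at least 90% relative to the mean of replicate bacterium-only controls. Isoniazid and rifampicin were included as reference drugs.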
# [2] = tested on: Escherichia coli; assay: Antibacterial activity against Escherichia coli ATCC 25922 after 18 to 24 hrs by two-fold serial dilution method
# How it was run: (§1)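 Twofold serial dilution in agar media against Gram-positive and Gram-negative strains. Plates incubated at 35 °C for 18–24 h. MIC read as the lowest compound concentration giving complete inhibition of bacterial growth.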
# [3] = tested on: Escherichia coli; assay: Antibacterial activity against extended-spectrum beta-lactamase producing Escherichia coli 14-1 after 18 to 24 hrs by two-fold serial dilution method; how it was run: as §1
# [4] = tested on: Escherichia coli; assay: Antibacterial activity against extended-spectrum beta-lactamase producing Escherichia coli 14-2 after 18 to 24 hrs by two-fold serial dilution method; how it was run: as §1
# [5] = tested on: Escherichia coli; assay: Antibacterial activity against Escherichia coli 14-1 after 18 to 24 hrs by two-fold serial dilution method; how it was run: as §1
# [6] = tested on: Escherichia coli; assay: Antibacterial activity against Escherichia coli 14-2 after 18 to 24 hrs by two-fold serial dilution method; how it was run: as §1
# [7] = tested on: Klebsiella pneumoniae; assay: Antibacterial activity against extended-spectrum beta-lactamase producing Klebsiella pneumoniae 14-17 after 18 to 24 hrs by two-fold serial dilution method; how it was run: as §1
# [8] = tested on: Klebsiella pneumoniae; assay: Antibacterial activity against extended-spectrum beta-lactamase producing Klebsiella pneumoniae 14-18 after 18 to 24 hrs by two-fold serial dilution method; how it was run: as §1
# [9] = tested on: Klebsiella pneumoniae; assay: Antibacterial activity against extended-spectrum beta-lactamase producing Klebsiella pneumoniae 14-19 after 18 to 24 hrs by two-fold serial dilution method; how it was run: as §1
# [10] = tested on: Klebsiella pneumoniae; assay: Antibacterial activity against Klebsiella pneumoniae 14-1 after 18 to 24 hrs by two-fold serial dilution method; how it was run: as §1
# [11] = tested on: Klebsiella pneumoniae; assay: Antibacterial activity against Klebsiella pneumoniae 14-2 after 18 to 24 hrs by two-fold serial dilution method; how it was run: as §1
# [12] = tested on: Klebsiella pneumoniae; assay: Antibacterial activity against Klebsiella pneumoniae 14-3 after 18 to 24 hrs by two-fold serial dilution method; how it was run: as §1
# [13] = tested on: Klebsiella pneumoniae; assay: Antibacterial activity against Klebsiella pneumoniae 14-4 after 18 to 24 hrs by two-fold serial dilution method; how it was run: as §1
# [14] = tested on: Pseudomonas aeruginosa; assay: Antibacterial activity against Pseudomonas aeruginosa ATCC 27853 after 18 to 24 hrs by two-fold serial dilution method; how it was run: as §1
# [15] = tested on: Pseudomonas aeruginosa; assay: Antibacterial activity against Pseudomonas aeruginosa 14-9 after 18 to 24 hrs by two-fold serial dilution method; how it was run: as §1
# [16] = tested on: Pseudomonas aeruginosa; assay: Antibacterial activity against Pseudomonas aeruginosa 14-14 after 18 to 24 hrs by two-fold serial dilution method; how it was run: as §1
# [17] = tested on: Pseudomonas aeruginosa; assay: Antibacterial activity against Pseudomonas aeruginosa 14-15 after 18 to 24 hrs by two-fold serial dilution method; how it was run: as §1
# [18] = tested on: Pseudomonas aeruginosa; assay: Antibacterial activity against Pseudomonas aeruginosa 14-16 after 18 to 24 hrs by two-fold serial dilution method; how it was run: as §1
# [19] = tested on: Staphylococcus aureus; assay: Antibacterial activity against Staphylococcus aureus CMCC 26003 after 18 to 24 hrs by two-fold serial dilution method; how it was run: as §1
# [20] = tested on: Staphylococcus aureus; assay: Antibacterial activity against methicillin-sensitive Staphylococcus aureus 14-1 after 18 to 24 hrs by two-fold serial dilution method; how it was run: as §1
# [21] = tested on: Staphylococcus aureus; assay: Antibacterial activity against methicillin-sensitive Staphylococcus aureus 14-3 after 18 to 24 hrs by two-fold serial dilution method; how it was run: as §1
# [22] = tested on: Staphylococcus aureus; assay: Antibacterial activity against methicillin-sensitive Staphylococcus aureus 14-4 after 18 to 24 hrs by two-fold serial dilution method; how it was run: as §1
# [23] = tested on: Staphylococcus aureus; assay: Antibacterial activity against methicillin-resistant Staphylococcus aureus 14-4 after 18 to 24 hrs by two-fold serial dilution method
# How it was run: (§2)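 Agar media, standard twofold serial dilution. MIC is the lowest concentration giving complete inhibition of bacterial growth after incubation at 35 °C for 18–24 h. Ciprofloxacin and levofloxacin were run as comparators.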
# [24] = tested on: Staphylococcus aureus; assay: Antibacterial activity against methicillin-resistant Staphylococcus aureus 14-5 after 18 to 24 hrs by two-fold serial dilution method; how it was run: as §2
# [25] = tested on: Staphylococcus epidermidis; assay: Antibacterial activity against methicillin-sensitive Staphylococcus epidermidis 14-2 after 18 to 24 hrs by two-fold serial dilution method; how it was run: as §1
# [26] = tested on: Staphylococcus epidermidis; assay: Antibacterial activity against methicillin-resistant Staphylococcus epidermidis 14-21 after 18 to 24 hrs by two-fold serial dilution method; how it was run: as §2
# [27] = tested on: Staphylococcus epidermidis; assay: Antibacterial activity against methicillin-resistant Staphylococcus epidermidis 14-22 after 18 to 24 hrs by two-fold serial dilution method; how it was run: as §2
# [28] = tested on: Staphylococcus epidermidis; assay: Antibacterial activity against methicillin-resistant Staphylococcus epidermidis 14-37 after 18 to 24 hrs by two-fold serial dilution method; how it was run: as §2
# [29] = tested on: Staphylococcus epidermidis; assay: Antibacterial activity against methicillin-resistant Staphylococcus epidermidis 14-39 after 18 to 24 hrs by two-fold serial dilution method; how it was run: as §2
# [30] = tested on: Streptococcus pneumoniae; assay: Antibacterial activity against methicillin-resistant Streptococcus pneumoniae ATCC 19615 after 18 to 24 hrs by two-fold serial dilution method; how it was run: as §2
# [31] = tested on: Enterococcus faecium; assay: Antibacterial activity against Enterococcus faecium 14-2 after 18 to 24 hrs by two-fold serial dilution method; how it was run: as §1
# [32] = tested on: Enterococcus faecium; assay: Antibacterial activity against Enterococcus faecium 14-5 after 18 to 24 hrs by two-fold serial dilution method; how it was run: as §1
# [33] = tested on: Enterococcus faecium; assay: Antibacterial activity against Enterococcus faecium 14-6 after 18 to 24 hrs by two-fold serial dilution method; how it was run: as §1
# [34] = tested on: Enterococcus faecalis; assay: Antibacterial activity against Enterococcus faecalis 14-1 after 18 to 24 hrs by two-fold serial dilution method; how it was run: as §1
# [35] = tested on: Enterococcus faecalis; assay: Antibacterial activity against Enterococcus faecalis 14-2 after 18 to 24 hrs by two-fold serial dilution method; how it was run: as §1
# [36] = tested on: Staphylococcus aureus; assay: Potency index, ratio of ciprofloxacin MIC to compound MIC for methicillin-resistant Staphylococcus aureus 14-4
# [37] = tested on: Staphylococcus aureus; assay: Potency index, ratio of ciprofloxacin MIC to compound MIC for methicillin-resistant Staphylococcus aureus 14-5
# [38] = tested on: Staphylococcus epidermidis; assay: Potency index, ratio of ciprofloxacin MIC to compound MIC for methicillin-resistant Staphylococcus epidermidis 14-21
# [39] = tested on: Staphylococcus epidermidis; assay: Potency index, ratio of ciprofloxacin MIC to compound MIC for methicillin-resistant Staphylococcus epidermidis 14-22
# [40] = tested on: Staphylococcus epidermidis; assay: Potency index, ratio of ciprofloxacin MIC to compound MIC for methicillin-resistant Staphylococcus epidermidis 14-37
# [41] = tested on: Staphylococcus epidermidis; assay: Potency index, ratio of ciprofloxacin MIC to compound MIC for methicillin-resistant Staphylococcus epidermidis 14-39
# [42] = tested on: Enterococcus faecium; assay: Potency index, ratio of ciprofloxacin MIC to compound MIC for Enterococcus faecium 14-2
# [43] = tested on: Enterococcus faecium; assay: Potency index, ratio of ciprofloxacin MIC to compound MIC for Enterococcus faecium 14-5
# [44] = tested on: Enterococcus faecium; assay: Potency index, ratio of ciprofloxacin MIC to compound MIC for Enterococcus faecium 14-6
# [45] = tested on: Enterococcus faecalis; assay: Potency index, ratio of ciprofloxacin MIC to compound MIC for Enterococcus faecalis 14-1
# [46] = tested on: Enterococcus faecalis; assay: Potency index, ratio of ciprofloxacin MIC to compound MIC for Enterococcus faecalis 14-2
# [47] = tested on: Staphylococcus aureus; assay: Potency index, ratio of levofloxacin MIC to compound MIC for methicillin-resistant Staphylococcus aureus 14-4
# [48] = tested on: Staphylococcus aureus; assay: Potency index, ratio of levofloxacin MIC to compound MIC for methicillin-resistant Staphylococcus aureus 14-5
# [49] = tested on: Staphylococcus epidermidis; assay: Potency index, ratio of levofloxacin MIC to compound MIC for methicillin-resistant Staphylococcus epidermidis 14-21
# [50] = tested on: Staphylococcus epidermidis; assay: Potency index, ratio of levofloxacin MIC to compound MIC for methicillin-resistant Staphylococcus epidermidis 14-22
# [51] = tested on: Staphylococcus epidermidis; assay: Potency index, ratio of levofloxacin MIC to compound MIC for methicillin-resistant Staphylococcus epidermidis 14-37
# [52] = tested on: Staphylococcus epidermidis; assay: Potency index, ratio of levofloxacin MIC to compound MIC for methicillin-resistant Staphylococcus epidermidis 14-39
# [53] = tested on: Enterococcus faecium; assay: Potency index, ratio of levofloxacin MIC to compound MIC for Enterococcus faecium 14-2
# [54] = tested on: Enterococcus faecium; assay: Potency index, ratio of levofloxacin MIC to compound MIC for Enterococcus faecium 14-5
# [55] = tested on: Enterococcus faecium; assay: Potency index, ratio of levofloxacin MIC to compound MIC for Enterococcus faecium 14-6
# [56] = tested on: Enterococcus faecalis; assay: Potency index, ratio of levofloxacin MIC to compound MIC for Enterococcus faecalis 14-1
# [57] = tested on: Enterococcus faecalis; assay: Potency index, ratio of levofloxacin MIC to compound MIC for Enterococcus faecalis 14-2
structure (smiles),measurement,setting,value
CO/N=C1/CN(c2c(F)cc3c(=O)c(C(=O)O)cn4c3c2OC[C@@H]4C)CC1(C)CNC1CC1 (some centres not stated),MIC90,[1],0.64 µg/mL
same,MIC,[2],2 µg/mL
same,MIC,[3],4 µg/mL
same,MIC,[4],> 128 µg/mL
same,MIC,[5],64 µg/mL
same,MIC,[6],64 µg/mL
same,MIC,[7],16 µg/mL
same,MIC,[8],16 µg/mL
same,MIC,[9],32 µg/mL
same,MIC,[10],16 µg/mL
same,MIC,[11],16 µg/mL
same,MIC,[12],128 µg/mL
same,MIC,[13],> 128 µg/mL
same,MIC,[14],16 µg/mL
same,MIC,[15],8 µg/mL
same,MIC,[16],32 µg/mL
same,MIC,[17],32 µg/mL
same,MIC,[18],32 µg/mL
same,MIC,[19],< 0.008 µg/mL
same,MIC,[20],2 µg/mL
same,MIC,[21],0.015 µg/mL
same,MIC,[22],0.015 µg/mL
same,MIC,[23],4 µg/mL
same,MIC,[24],4 µg/mL
same,MIC,[25],8 µg/mL
same,MIC,[26],4 µg/mL
same,MIC,[27],2 µg/mL
same,MIC,[28],2 µg/mL
same,MIC,[29],2 µg/mL
same,MIC,[30],0.5 µg/mL
same,MIC,[31],4 µg/mL
same,MIC,[32],4 µg/mL
same,MIC,[33],8 µg/mL
same,MIC,[34],8 µg/mL
same,MIC,[35],0.5 µg/mL
same,Ratio,[36],2
same,Ratio,[37],2
same,Ratio,[38],2
same,Ratio,[39],2
same,Ratio,[40],2
same,Ratio,[41],2
same,Ratio,[42],2
same,Ratio,[43],2
same,Ratio,[44],2
same,Ratio,[45],2
same,Ratio,[46],2
same,Ratio,[47],2
same,Ratio,[48],2
same,Ratio,[49],2
same,Ratio,[50],2
same,Ratio,[51],2
same,Ratio,[52],2
same,Ratio,[53],2
same,Ratio,[54],2
same,Ratio,[55],2
same,Ratio,[56],2
same,Ratio,[57],2
